Measurements: ChEMBL document CHEMBL4715737, “New 1,3-thiazole derivatives and their biological and ultrastructural effects on Trypanosoma cruzi” (Eur J Med Chem, 2016)
Active and inactive are the calls of the source. No cut-off for these calls is given here.

How the values were obtained:
[1] = Cytotoxicity against BALB/c mouse splenocyte incubated for 24 hrs by [3H]-thymidine incorporation based counter beta irradiation method; format: cell-based; conditions: splenocytes
Method in brief: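 BALB/c splenocytes, 5 × 10^6 cells/well in RPMI-1640 + 10% inactivated FBS. Compounds from 10 mg/mL DMSO stock, serially diluted to […] (units as printed), in triplicate. Saponin 0.1 mg/mL positive control; medium + DMSO negative (=100%). 3H-thymidine 1.0 added, 24 h at 37 °C, 5% CO2, beta counting; highest concentration giving >90% incorporation taken as non-toxic.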

[2] = molecular target: Cruzipain (Trypanosoma cruzi, UniProt P25779); experiment: Inhibition of recombinant Trypanosoma cruzi cruzain using Z-FR-AMC as substrate and measured at 12 sec interval for 5 mins by fluorimetric analysis
Method in brief: (§1)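 Cruzain (1 nM) in 0.1 M sodium acetate pH 5.5, 0.01% Triton X-100, 1 mM β-mercaptoethanol, substrate Z-FR-AMC, no pre-incubation. Fluorescence read at 25 °C every 12 s for 5 min; rates from initial velocities versus DMSO control. Screened at 300, 200 or 100 (solubility-limited). At least two independent experiments, each in triplicate.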

[3] = Selectivity index, ratio of >90% maximum non-toxic concentration for BALB/c mouse splenocyte to IC50 for Trypanosoma cruzi Y strain trypomastigotes; format: toxicity; conditions: splenocytes, read-out: Selectivity Index
Method in brief: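 SI computed as highest non-toxic splenocyte concentration (>90% 3H-thymidine incorporation, 24 h) divided by trypomastigote IC50 (24 h, Neubauer motility count).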

[4] = molecular target: Cruzipain (Trypanosoma cruzi) (UniProt P25779); experiment: Inhibition of recombinant Trypanosoma cruzi cruzain at 300 uM using Z-FR-AMC as substrate and measured at 12 sec interval for 5 mins by fluorimetric analysis relative to control
Method in brief: as §1, with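 “(solubility-limited). Where inhibition exceeded 80%, IC50 came from seven concentrations by four-parameter variable-slope regression.” for “(solubility-limited).”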

[5] = test system: Trypanosoma cruzi; experiment: Antiparasitic activity against Trypanosoma cruzi Y strain trypomastigotes assessed as reduction in parasite viability after 24 hrs by Neubauer chamber counting method; format: functional, organism-based
Method in brief: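 Y strain trypomastigotes collected from Vero cell supernatant, plated at 4 × 10^5 per well, treated in triplicate for 24 h at 37 °C, 5% CO2; benznidazole positive control. Motile (viable) parasites counted in Neubauer chamber, untreated wells = 100%. IC50 by nonlinear regression from at least seven concentrations.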

[6] = molecular target: Cruzipain (Trypanosoma cruzi) (UniProt P25779); experiment: Inhibition of recombinant Trypanosoma cruzi cruzain at 200 uM using Z-FR-AMC as substrate and measured at 12 sec interval for 5 mins by fluorimetric analysis relative to control
Method in brief: as §1, with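 “(solubility-limited). Where inhibition exceeded 80%, IC50 came from seven concentrations by four-parameter variable-slope regression.” for “(solubility-limited).”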

[7] = test system: Trypanosoma cruzi; experiment: Induction of morphological changes in Trypanosoma cruzi trypomastigotes assessed as membrane projections at 3.4 uM after 24 hrs by TEM analysis; format: functional, organism-based
Method in brief: (§2)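 Trypomastigotes cultured 24 h in RPMI 1640 pH 7.5 with 20 mM HEPES, 10% FBS, penicillin/streptomycin plus compound at 3.4 and 6.8. Parasites washed in PBS and fixed in 2.5% glutaraldehyde/4% formaldehyde in 0.1 M cacodylate pH 6.8, then postfixed in 2% OsO4. SEM samples were ethanol-dehydrated, critical-point dried and gold-coated. TEM samples were acetone-dehydrated, epon-embedded and stained with uranyl acetate/lead citrate. Untreated controls were included.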

[8] = test system: Trypanosoma cruzi; experiment: Induction of morphological changes in Trypanosoma cruzi trypomastigotes assessed as formation of membrane blebs at 3.4 to 6.8 uM after 24 hrs by TEM analysis; format: functional, organism-based; conditions: dose 3.4-6.8 µM; method in brief: as §2
[9] = test system: Trypanosoma cruzi; experiment: Induction of morphological changes in Trypanosoma cruzi trypomastigotes assessed as mitochondrial swelling at 3.4 to 6.8 uM after 24 hrs by TEM analysis; format: functional, organism-based; conditions: dose 3.4-6.8 µM; method in brief: as §2
[10] = test system: Trypanosoma cruzi; experiment: Induction of morphological changes in Trypanosoma cruzi trypomastigotes assessed as cytoplasmic vacuolization at 6.8 uM after 24 hrs by TEM analysis; format: functional, organism-based; method in brief: as §2
[11] = test system: Trypanosoma cruzi; experiment: Induction of cytoplasmic vacuolization, irreversible lesions and changes in parasitic morphology in Trypanosoma cruzi trypomastigotes after 24 hrs by TEM analysis; format: functional; conditions: dose 3.4-6.8 µM; method in brief: as §2
[12] = test system: Trypanosoma cruzi; experiment: Induction of morphological changes in Trypanosoma cruzi trypomastigotes assessed as contortion of parasite body with presence of blebs in flagellum and parasite body at 3.4 uM after 24 hrs by SEM analysis; format: functional, organism-based; method in brief: as §2
[13] = test system: Trypanosoma cruzi; experiment: Induction of morphological changes in Trypanosoma cruzi trypomastigotes assessed as contortion of parasite body and alteration in morphology and size of flagellum at 6.8 uM after 24 hrs by SEM analysis; format: functional, organism-based; method in brief: as §2
[14] = test system: Trypanosoma cruzi; experiment: Induction of morphological changes in Trypanosoma cruzi trypomastigotes assessed as abnormal chromatin condensation at 3.4 to 6.8 uM after 24 hrs by TEM analysis; format: functional, organism-based; conditions: dose 3.4-6.8 µM; method in brief: as §2
[15] = test system: Trypanosoma cruzi; experiment: Induction of morphological changes in Trypanosoma cruzi trypomastigotes assessed as alteration in reservosomes at 3.4 to 6.8 uM after 24 hrs by TEM analysis; format: functional, organism-based; conditions: dose 3.4-6.8 µM; method in brief: as §2

Cruzipain, sequence (P25779 whole entry): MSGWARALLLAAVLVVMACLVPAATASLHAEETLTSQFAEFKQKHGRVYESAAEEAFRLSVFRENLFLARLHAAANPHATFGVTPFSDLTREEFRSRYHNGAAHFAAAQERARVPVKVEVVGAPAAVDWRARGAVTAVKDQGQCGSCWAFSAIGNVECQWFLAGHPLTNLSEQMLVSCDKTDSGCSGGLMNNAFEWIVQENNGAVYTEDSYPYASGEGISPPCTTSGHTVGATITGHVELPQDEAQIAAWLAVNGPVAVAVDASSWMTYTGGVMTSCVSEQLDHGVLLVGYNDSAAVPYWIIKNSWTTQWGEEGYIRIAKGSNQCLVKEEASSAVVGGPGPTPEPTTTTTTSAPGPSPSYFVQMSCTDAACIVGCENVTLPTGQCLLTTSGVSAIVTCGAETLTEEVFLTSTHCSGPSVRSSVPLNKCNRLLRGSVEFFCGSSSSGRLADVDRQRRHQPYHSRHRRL
Cruzipain (Trypanosoma cruzi), sequence (P25779 123-467 limits assumed): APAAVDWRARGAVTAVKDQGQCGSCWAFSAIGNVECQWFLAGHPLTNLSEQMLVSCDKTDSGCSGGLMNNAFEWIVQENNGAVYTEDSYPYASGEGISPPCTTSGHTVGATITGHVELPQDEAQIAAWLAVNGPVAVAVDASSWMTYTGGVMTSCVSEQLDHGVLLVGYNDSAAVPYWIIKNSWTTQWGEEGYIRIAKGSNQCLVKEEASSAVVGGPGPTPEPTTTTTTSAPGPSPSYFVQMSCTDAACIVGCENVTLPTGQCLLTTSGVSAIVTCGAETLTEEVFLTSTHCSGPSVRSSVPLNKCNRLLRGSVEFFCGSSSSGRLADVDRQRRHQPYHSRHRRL

Row | Compound | MNTC at 24 h [1] | IC50 [2] | selectivity ratio [3] | inhibition [4] | IC50 [5] | further results
1 | CC/C(=N\Nc1nc(-c2ccc(C)cc2)cs1)c1cccc(Br)c1 | 125 µM | 19.2 µM | 7.5 | 97.7% | 16.6 µM | 
2 | CC/C(=N\Nc1nc(-c2ccc(-c3ccccc3)cc2)cs1)c1cccc(Br)c1 | > 216 µM |  | > 64.5 | 18.1% | 3.35 µM | 
3 | CC/C(=N\N=C(/S)Nc1ccccc1)c1cccc(Br)c1 | 138 µM |  | 10.4 |  | 13.3 µM | inhibition [6]: 49.5%
4 | CC/C(=N\Nc1nc(-c2ccc(OC)cc2)cs1)c1cccc(Br)c1 | 120 µM |  | 31.3 | 72% | 3.84 µM | Activity [7]: Active; Activity [8]: Active; Activity [9]: Active; Activity [10]: Active; Activity [11]: Dose-dependent effect; Activity [12]: Active; Activity [13]: Active; Activity [14]: Active; Activity [15]: Active
5 | CC/C(=N\Nc1nc(-c2ccccc2)cs1)c1cccc(Br)c1 | 64.7 µM | 44.6 µM | 11.7 | 80.7% | 5.51 µM | 
6 | CC/C(=N\Nc1nc(-c2ccc3ccccc3c2)cs1)c1cccc(Br)c1 | > 229 µM | 9.5 µM | > 4.5 | 88.2% | 51 µM | 
7 | CC/C(=N\Nc1nc(-c2ccc(F)cc2)cs1)c1cccc(Br)c1 | 124 µM | 16.5 µM | 0.8 | 95.8% | 146 µM | 
8 | CC/C(=N\N=c1/scc(-c2ccc(OC)cc2)n1C)c1cccc(Br)c1 | 58.1 µM |  | 0.7 |  | 76.6 µM | inhibition [6]: 33.1%
9 | CC/C(=N\N=C(/S)NC)c1cccc(Br)c1 | 33.3 µM |  | 0.9 |  | 36.3 µM | inhibition [6]: 11.7%
10 | CC/C(=N\Nc1nc(-c2ccccc2)c(C)s1)c1cccc(Br)c1 | 12.5 µM | 0.51 µM | 2.6 | 99.5% | 4.79 µM | 
11 | CC/C(=N\Nc1nc(-c2ccc([N+](=O)[O-])cc2)cs1)c1cccc(Br)c1 | > 232 µM |  | > 3.9 | 68.9% | 60 µM | 
12 | CC/C(=N\Nc1nc(-c2ccc(Cl)cc2Cl)cs1)c1cccc(Br)c1 | 54.9 µM | 15.1 µM | 0.9 | 99.7% | 59.2 µM | 
13 | O=C(Cn1ccnc1[N+](=O)[O-])NCc1ccccc1 [BENZNIDAZOLE] |  |  | 15.4 |  |  | 
14 | CC/C(=N\Nc1nc(-c2ccc(Cl)cc2)cs1)c1cccc(Br)c1 | 119 µM | 32.7 µM | 0.8 | 90.4% | 140 µM | 
15 | CC/C(=N\Nc1nc(-c2cccc([N+](=O)[O-])c2)cs1)c1cccc(Br)c1 | 23.2 µM | 14.6 µM | 1.5 | 85.3% | 15.1 µM | 
16 | CC/C(=N\Nc1nc(-c2ccc(Br)cc2)c(C)s1)c1cccc(Br)c1 | 20.9 µM | 3.8 µM | 3.6 | 100% | 5.8 µM | 
17 | CC/C(=N\Nc1nc(-c2ccc(Cl)c(Cl)c2)cs1)c1cccc(Br)c1 | 54.9 µM | 11.3 µM | 0.4 | 86.8% | 130 µM | 
18 | CC/C(=N\N=c1/scc(-c2ccccc2)n1-c1ccccc1)c1cccc(Br)c1 | 50.8 µM |  | 0.9 |  | 53.1 µM | 
19 | CC/C(=N\NC(N)=S)c1cccc(Br)c1 | 34.9 µM |  |  |  | 2.41 µM | 
